Published values from different studies.
Each line is one published result; the experiments were not run side by side.
Organism: Trypanosoma brucei
Read-out: parasite growth

SMILES | assay | test system | setting | measurement | result
N=C(N)c1ccc(OCCCCCOc2ccc(C(=N)N)cc2)cc1 |  |  |  | EC50 | 5.4 nM
Cc1nn(C)c2cc(N(C)c3ccnc(Nc4cccc(S(N)(=O)=O)c4)n3)ccc12 |  |  |  | EC50 | 316 nM
Cc1ccc2nc(-c3ccc(F)c(F)c3)c(CN3CCN(C4CCCCC4)CC3)n2c1 |  |  | 48 h | EC90 | > 20 µM
Cc1ccc(C(=O)Nc2ccc(S(=O)(=O)O)c3cc(S(=O)(=O)O)cc(S(=O)(=O)O)c23)cc1NC(=O)c1cccc(NC(=O)Nc2cccc(C(=O)Nc3cc(C(=O)Nc4ccc(S(=O)(=O)O)c5cc(S(=O)(=O)O)cc(S(=O)(=O)O)c45)ccc3C)c2)c1 | resazurin | RHODESIENSE |  | IC50 | 50 nM
Nc1nc(N)c2nc(C(=O)NCc3ccccc3)cnc2n1 | resazurin |  | 10 µM, 72 h | inhibition | 19%
COc1cc(Nc2nccc(Nc3ccc4c(C)n[nH]c4c3)n2)cc(OC)c1OC |  |  |  | EC50 | 631 nM
COC(=O)C1CCN(C(=O)Cc2ccc(NCc3cnc4nc(N)nc(N)c4n3)cc2)CC1 | resazurin |  | 10 µM, 72 h | inhibition | 23%
COc1cc(Nc2ncc3c(C)nc(-c4cccc(Oc5ccccc5)c4)n3n2)cc(OC)c1OC |  |  |  | EC50 | 794 nM
Cc1ccc2nc(-c3ccc(F)c(F)c3)c(CN3CCC(Cc4ccccc4)CC3)n2c1 |  |  | 48 h | EC50 | 16600 nM
NNC(=O)CN1C(=O)CNC2(C1=O)C1CC3CC(C1)CC2C3 (centres unmarked) |  |  | pH 7.4, blood stage | IC50 | 118000 nM
COC(=O)C1CCN(C(=O)c2ccc(NCc3cnc4nc(N)nc(N)c4n3)cn2)CC1 | resazurin |  | 10 µM, 72 h | inhibition | 10%
Cc1c2ccc(N(C)c3ccnc(Nc4cccc(S(N)(=O)=O)c4)n3)cc2nn1C |  |  |  | EC50 | 5010 nM
Nc1nc(N)c2nc(CNc3ccc(C(=O)N4CCC(C(=O)O)CC4)cc3)cnc2n1 | resazurin |  | 10 µM, 72 h | inhibition | 8%
CN(C)CCCN1c2ccccc2Sc2ccc(Cl)cc21 |  |  | blood stage | EC50 | 4210 nM
CC1CS(=O)(=O)CCN1/N=C/c1ccc([N+](=O)[O-])o1 (centres unmarked) |  |  |  | IC50 | 3500 nM
Nc1nc(N)c2nc(CNc3ccc(C(=O)c4ccccc4)cc3)cnc2n1 | resazurin |  | 10 µM, 72 h | inhibition | 76%

SMILES | assay | test system | setting | measurement | result
O=[N+]([O-])c1c(CS(=O)(=O)c2ccccc2)nc2c(-c3cccc(C(F)(F)F)c3)cc(Cl)cn12 | resazurin |  | trypomastigote | IC50 | 40 to 160 nM
C[C@@H](Oc1cc(-n2cnc3ccc(OCC4CCN(C)CC4)cc32)sc1C(N)=O)c1ccccc1Cl |  |  |  | EC50 | 15.8 nM
Nc1nc(N)c2nc(CNc3cccc4ccccc34)cnc2n1 | resazurin |  | 10 µM, 72 h | inhibition | 31%
Cc1cc(NC(=O)Nc2ccc3c(c2)OC(F)(F)O3)cc(C(F)(F)F)n1 |  | RHODESIENSE STIB900 |  | IC50 | 5100 nM
COc1cc2c(cc1Nc1nc(N3CCc4ccccc43)c3cc[nH]c3n1)N(C(=O)CN(C)C)CC2 |  |  |  | EC50 | 100 nM
Clc1ccc2c(c1)N(CCCN1CCN(CCCc3ccccc3)CC1)c1ccccc1S2 |  |  |  | EC50 | 775 nM
CCCN1CCC(c2ccc(Nc3nc(Nc4cc(F)ccc4C(N)=O)c4cc[nH]c4n3)c(OC)c2)CC1 |  |  |  | EC50 | 1580 nM
ClCCOC(c1ccccc1)c1ccccc1 |  |  |  | EC50 | 32100 nM
COC(=O)C1CCN(C(=O)c2ccc(SCc3cnc4nc(N)nc(N)c4n3)nc2)CC1 | resazurin |  | 10 µM, 72 h | inhibition | 16%
CONC(=O)CN1C(=O)CNC2(C1=O)C1CC3CC(C1)CC2C3 (centres unmarked) |  |  | pH 7.4, blood stage | IC50 | 542000 nM
Cc1ccc2nc(-c3ccc(Cl)cc3)cn2c1 |  |  | 48 h | EC90 | > 20 µM
Cc1ccc(C(=O)Nc2ccc(S(=O)(=O)O)c3cc(S(=O)(=O)O)cc(S(=O)(=O)O)c23)cc1NC(=O)c1cccc(NC(=O)Nc2cccc(C(=O)Nc3cc(C(=O)Nc4ccc(S(=O)(=O)O)c5cc(S(=O)(=O)O)cc(S(=O)(=O)O)c45)ccc3C)c2)c1 | resazurin | RHODESIENSE STIB900 |  | IC50 | 35 nM
N=C(N)c1ccc(OCCCCCOc2ccc(C(=N)N)cc2)cc1 |  |  |  | EC90 | 0.0062 µM
COc1ccc(-c2oc3ncnc(N)c3c2-c2ccc(NC(=O)Nc3cc(C(F)(F)F)ccc3F)cc2)cc1 |  |  |  | EC50 | 1580 nM
CCCOC(=O)C1CCN(C(=O)c2ccc(N(C)Cc3cnc4nc(N)nc(N)c4n3)cc2)CC1 | resazurin |  | 10 µM, 72 h | inhibition | 51%
COc1ccc(C(=O)Nc2ccc(NC(=N)N)c(OCc3cc(OC)ccc3OC)c2)cc1 |  |  |  | IC50 | 800 nM
